An excerpt weighted towards active compounds, which were near 0.59% of everything screened.
TRPML3 agonist – agonists of human TRPML3 channel. Q8TDD5. HEK293 TRPML3-YFP, Fluo-8 calcium fluorescence; 100% = the carbachol control signal. activation, % at 3 µM. 0.29% of 220,000 active. AID 1448;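 active means activation above its plate's cutoff, the mean activation of the plate's test wells plus 3 SD, cut at about 12% in these data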;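 further: 0% = DMSO only wells and 100% = carbachol wells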
Target sequence (Q8TDD5 whole entry, looked up): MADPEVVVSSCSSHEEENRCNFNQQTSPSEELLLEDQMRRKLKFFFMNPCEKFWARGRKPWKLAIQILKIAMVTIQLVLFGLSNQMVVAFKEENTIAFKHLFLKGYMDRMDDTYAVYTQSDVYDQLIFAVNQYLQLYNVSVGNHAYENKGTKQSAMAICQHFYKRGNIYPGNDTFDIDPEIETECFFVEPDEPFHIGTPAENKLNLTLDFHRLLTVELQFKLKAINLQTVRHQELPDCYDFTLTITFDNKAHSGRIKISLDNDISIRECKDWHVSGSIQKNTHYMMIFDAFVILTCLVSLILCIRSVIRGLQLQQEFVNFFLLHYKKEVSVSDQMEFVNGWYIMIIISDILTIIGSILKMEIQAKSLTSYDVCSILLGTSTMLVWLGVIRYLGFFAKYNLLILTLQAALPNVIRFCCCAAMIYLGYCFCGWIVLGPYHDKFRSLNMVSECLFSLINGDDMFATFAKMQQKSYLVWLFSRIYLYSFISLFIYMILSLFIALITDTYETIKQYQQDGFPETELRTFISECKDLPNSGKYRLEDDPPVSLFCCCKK
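Test system: TRPML3-YFP stable HEK293 cells. Doses: single point at 3 µM. Incubation: dye loading 1 h 37 °C then 30 min ambient, 125 s read. Signal: Fluo-8 calcium dye fluorescence, ex 470-495, em 515-575 nm. Measure: percent activation from peak-to-basal fluorescence ratio, scaled between DMSO and carbachol.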
OXTR agonist – activates the human oxytocin receptor; P30559; CHO-OTR cells, Fluo-8 calcium fluorescence; normalized: DMSO 0%, oxytocin 100%; activation, % at 3 µM; 0.32% of 320,000 active;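 active means activation above the mean of all tested compounds plus 3 SD, cutoff set per screening run, cut at about 20% in these data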;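 further: peak over basal fluorescence ratio from a 100 s FLIPR kinetic read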
OXTR potentiator – potentiates the human oxytocin receptor response; activation, % at 3 µM; AID 2445; CHO-OTR cells, Fluo-8 calcium fluorescence, potentiator mode; 0% = oxytocin EC15, 100% = EC100; P30559; 0.061% of 320,000 active;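 active means activation above that plate's cutoff, the mean activation of tested compounds plus 3 SD, cut at about 6.6% in these data, passing the limit was not always enough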;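 further: 100% uses oxytocin at 75 nM as the full agonist control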
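Assay system: CHO cell line stably expressing human OTR | Also added: Oxytocin at about EC15, sub-maximal agonist stimulus | Times: Compound 6 min at room temperature before oxytocin, 100 s read | Measured by: Fluo-8 intracellular calcium fluorescence, ex 470-495, em 515-575 nm | Controls: EC15 oxytocin alone as 0%, 75 nM oxytocin as 100%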
TRPN1 ag – zebrafish TRPN1 (NompC) channel agonism | HEK293 zebrafish TRPN1-YFP, Fluo-8 calcium fluorescence; 100% = response to 87 µM carbachol | AID 1424 | 0.18% of 220,000 active | activation, % at 3 µM;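 active means activation above its plate's cutoff, the mean activation of test wells on that plate plus 3 SD, cut at about 19% in these data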;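 further: 0% = DMSO alone and 100% = 87 µM carbachol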
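Material: zebrafish TRPN1-YFP in HEK293 cells. Doses: one dose of 3 µM, 0.3% DMSO. Incubation: dye 1 h 37 °C plus 30 min RT. Measured by: intracellular calcium fluorescence with Fluo-8.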
V1R ag counter – V1a receptor agonism, counter-screen for OXTR agonists | CHO-V1R cells, Fluo-8 calcium fluorescence, agonist mode; 0% DMSO, 100% 3 nM vasopressin | P37288 | activation, % at 3 µM | 0.25% of 320,000 active;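 active means activation above the mean activation of all tested compounds plus 3 SD, per screening run, cut at about 20% in these data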;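 further: signal is peak over basal fluorescence ratio across a 100 second FLIPR read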
TRPN1 ag 2 – counter-screen for TRPML3 agonists: agonists of zebrafish TRPN1 channel; activation, % at 3 µM; AID 1525; 10% of 310 active; HEK293 zebrafish TRPN1-YFP, Fluo-8 calcium fluorescence; scaled: carbachol wells 100%, DMSO wells 0%; shares compounds with TRPML3 agonist;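 active means mean activation over replicates above a set limit taken from the earlier TRPN1 channel primary screen, cut at about 19% in these data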;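 further: 100% = carbachol and 0% = 0.3% DMSO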
TRPML3 ag conf – confirmation of human TRPML3 channel agonists | AID 1526 | shares compounds with TRPML3 agonist | activation, % at 3 µM | HEK293 TRPML3-YFP, Fluo-8 calcium fluorescence; 100% set by carbachol, 0% by DMSO | 80% of 310 active;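 active means activation above a set limit derived from the earlier primary screen, cut at about 12% in these data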
Active calls of the source: *; / = no result shown.

SMILES	TRPML3 agonist	OXTR agonist	OXTR potentiator	TRPN1 ag	V1R ag counter	TRPN1 ag 2	TRPML3 ag conf
Cc1noc(C)c1COC(=O)c1cccc(S(=O)(=O)N2CCCCCC2)c1	13*	9	-8	11	6	6	18*
C[N+](C)(C)C/C=C1/COCO1	52*	2	-4	8	0	14	40*
COc1ccc(-c2n[nH]c(=S)nc2-c2ccc(OC)cc2)cc1	/	2	3	/	2	/	/
Cc1sc(NC(=O)C2C3CCC(C3)C2C(=O)O)c(C(N)=O)c1-c1ccc(C(C)(C)C)cc1 (stereo not drawn)	18*	0	-6	1	2	1	0
COc1ccc(/C(N)=N/OC(=O)CN(C)S(=O)(=O)c2ccccc2)cc1	106*	/	/	4	/	2	40*
CSc1cccc(NC(=O)CNC(=O)C2CCCCC2)c1	/	0	-6	/	0	/	/
CCn1c(=O)cc(OCC(=O)Nc2ccc(OC)c(OC)c2)c2ccccc21	23*	0	-6	4	1	7	23*
CCN(CC)S(=O)(=O)c1ccc(C(=O)Nc2nnc(-c3ccco3)o2)cc1	-1	-1	-1	-1	-1	/	/
O=C(Nc1ncc(Cc2ccc(SC(F)F)cc2)s1)c1ccc(OC(F)F)cc1	0	23*	-8	1	25*	/	/
COc1ccc(CCN2C(=O)CSC2=Nc2ccc(C(C)C)cc2)cc1OC	13*	0	-15	5	8	5	14*
Cc1cc(S(=O)(=O)Nc2ccc(C(=O)NCC3(N(C)C)CCCCC3)cc2)ccc1F	/	0	-15	/	1	/	/
CCN(CC)S(=O)(=O)c1ccc(/C=C/C(=O)OCC(=O)Nc2cccnc2Cl)cc1	/	8	-9	/	8	/	/
O=C1c2ccccc2-c2onc3ccc(N4CCCC4)c1c23	14*	/	/	18	/	51*	39*
COc1ccc(OC)c(N(CC(=O)N2CCCCC2)S(=O)(=O)c2ccc(OC)c(OC)c2)c1	88*	-1	-9	0	0	2	105*
Cc1ccc(NS(=O)(=O)c2ccc(C(=O)NCC(c3ccco3)N(C)C)cc2)cc1 (stereo not drawn)	/	27*	-16	/	26*	/	/
O=C(Cn1cc(S(=O)(=O)N2CCCC2)c(S(=O)(=O)N2CCCC2)c1)NCc1ccco1	/	-1	-3	/	0	/	/
COc1ccc(S(=O)(=O)N2CC3C4C=CC(C4)C3C2)cc1 (stereo not drawn)	56*	-1	-7	1	0	/	/
Cc1ccccc1S(=O)(=O)Cc1ccc(C(=O)NC2CCCCC2)o1	/	0	-9	/	1	/	/
CC(C)CN(C(=O)c1cccc(S(=O)(=O)N2CCN(C)CC2)c1)C1CCS(=O)(=O)C1 (stereo not drawn)	/	1	-5	/	0	/	/
CCN(CC(=O)Nc1c(F)cccc1F)C(=O)C1CC1	/	1	1	/	2	/	/
Cc1ccc(CNC(=O)c2cccnc2Sc2cccc(Cl)c2)cc1	3	19	-17	10	16	/	/
Cc1noc(C)c1C(=O)N1CCN(CCc2ccccc2)CC1	0	0	0	-1	1	/	/
COc1cccc2c1C(=O)c1c(O)c3c(c(O)c1C2=O)C[C@](O)(C(C)=O)C[C@H]3O[C@@H]1C[C@@H](N)[C@@H](O)[C@@H](C)O1	/	16	-8	/	21*	/	/
COc1ccc(C2NCCc3c2[nH]c2ccccc32)cc1CN1CCc2cc(OC)c(OC)cc2C1C (stereo not drawn)	5	/	/	11	/	/	/

High-throughput results from PubChem.
